Results reported in ChEMBL document CHEMBL3877308, “Design, synthesis and in vitro biological evaluation of oligopeptides targeting E. coli type I signal peptidase (LepB)” (Bioorg Med Chem, 2017).
Converted amounts (≈) assume the structure as drawn.

What was measured:
[1] = target: T1, Signal peptidase I (Escherichia coli K-12, UniProt P00803); experiment: (§1) Inhibition of full length Escherichia coli His6-tagged LepB expressed in Escherichia coli C43(DE3) using dabcyl-VEVGGTATAGAFSRPGLE-(EDANS) as substrate preincubated for 10 mins followed by substrate addition measured for 2 hrs by FRET assay
T1 sequence (P00803 whole entry): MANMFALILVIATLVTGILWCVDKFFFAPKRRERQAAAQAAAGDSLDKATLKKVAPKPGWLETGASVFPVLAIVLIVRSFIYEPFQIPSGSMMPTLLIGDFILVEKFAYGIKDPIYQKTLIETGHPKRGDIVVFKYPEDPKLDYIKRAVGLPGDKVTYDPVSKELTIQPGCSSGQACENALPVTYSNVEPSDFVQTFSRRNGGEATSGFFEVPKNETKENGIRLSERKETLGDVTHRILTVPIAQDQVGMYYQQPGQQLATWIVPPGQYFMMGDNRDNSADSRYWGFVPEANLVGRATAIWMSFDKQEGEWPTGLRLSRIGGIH
In short: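 Enzyme extracted from the membrane fraction with 1% reduced Triton X-100 and purified by metal-chelation chromatography in 0.5% detergent. Enzyme (final ~50 nM) was pre-incubated with compound for 10 min at 22 °C. The linear rise in EDANS donor fluorescence (dabcyl acceptor) was then followed at 22 °C for 2 h. IC50 came from non-linear regression of sigmoidal rate-versus-concentration curves.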

[2] = target: Signal peptidase I (Escherichia coli K-12) (UniProt P00803); experiment: as §1, with “C43(DE3) assessed as residual activity at 15.625 uM” for “C43(DE3)”, “assay relative to control” for “assay”
Chain of Signal peptidase I (Escherichia coli K-12) (P00803 whole entry): as above
In short: (§2)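 Enzyme came from the membrane fraction, extracted with 1% reduced Triton X-100 and purified by metal-chelation chromatography in 0.5% detergent. FRET pair was dabcyl acceptor and EDANS donor. EcLepB (final about 50 nM) was pre-incubated with compound 10 min at 22 °C. Reaction was then run with 8 µM substrate, following the linear fluorescence increase at 22 °C for 2 h.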

[3] = target: Signal peptidase I (Escherichia coli K-12) (UniProt P00803); experiment: as §1, with “C43(DE3) assessed as residual activity at 31.25 uM” for “C43(DE3)”, “assay relative to control” for “assay”; in short: as §2
[4] = target: Signal peptidase I (Escherichia coli K-12) (UniProt P00803); experiment: (§3) Inhibition of full length Escherichia coli His6-tagged LepB expressed in Escherichia coli C43(DE3) at 100 uM using dabcyl-VEVGGTATAGAFSRPGLE-(EDANS) as substrate preincubated for 10 mins followed by substrate addition measured for 2 hrs by FRET assay relative to control; in short: as §2
[5] = target: Signal peptidase I (Escherichia coli K-12) (UniProt P00803); experiment: as §3, with “C43(DE3) assessed as residual activity” for “C43(DE3)”, “1000” for “100”; in short: as §2
[6] = target: Signal peptidase I (Escherichia coli K-12) (UniProt P00803); experiment: (§4) Inhibition of full length Escherichia coli His6-tagged LepB expressed in Escherichia coli C43(DE3) assessed as residual activity at 500 uM using dabcyl-VEVGGTATAGAFSRPGLE-(EDANS) as substrate preincubated for 10 mins followed by substrate addition measured for 2 hrs by FRET assay relative to control; in short: as §2
[7] = target: Signal peptidase I (Escherichia coli K-12) (UniProt P00803); experiment: Inhibition of full length Escherichia coli His6-tagged LepB expressed in Escherichia coli C43(DE3) assessed as residual activity at 250 uM using dabcyl-VEVGGTATAGAFSRPGLE-(EDANS) as substrate preincubated for 10 mins followed by substrate addition measured for 2 hrs by FRET assay relative to control; in short: as §2
[8] = target: Signal peptidase I (Escherichia coli K-12) (UniProt P00803); experiment: Inhibition of full length Escherichia coli His6-tagged LepB expressed in Escherichia coli C43(DE3) assessed as residual activity at 125 uM using dabcyl-VEVGGTATAGAFSRPGLE-(EDANS) as substrate preincubated for 10 mins followed by substrate addition measured for 2 hrs by FRET assay relative to control; in short: as §2
[9] = target: Signal peptidase I (Escherichia coli K-12) (UniProt P00803); experiment: as §4, with “62.5” for “500”; in short: as §2
[10] = target: Signal peptidase I (Escherichia coli K-12) (UniProt P00803); experiment: as §4, with “7.8125” for “500”; in short: as §2
[11] = target: Signal peptidase I (Escherichia coli K-12) (UniProt P00803); experiment: as §4, with “3.90625” for “500”; in short: as §2
[12] = target: Signal peptidase I (Escherichia coli K-12) (UniProt P00803); experiment: as §4, with “1.953125” for “500”; in short: as §2
[13] = target: Signal peptidase I (Escherichia coli K-12) (UniProt P00803); experiment: as §4, with “0.9765625” for “500”; in short: as §2
[14] = target: Signal peptidase I (Escherichia coli K-12) (UniProt P00803); experiment: as §4, with “0.4882812” for “500”; in short: as §2
[15] = target: Signal peptidase I (Escherichia coli K-12) (UniProt P00803); experiment: as §4, with “0.241406” for “500”; in short: as §2
[16] = target: Signal peptidase I (Escherichia coli K-12) (UniProt P00803); experiment: as §4, with “0.1220703” for “500”; in short: as §2
[17] = tested on: Escherichia coli; experiment: Antibacterial activity against wild type Escherichia coli ATCC 25922 after 16 to 20 hrs by broth microdilution assay; assay type: functional
In short: (§5)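 MIC by broth microdilution in cation-adjusted Mueller-Hinton II medium, following EUCAST and CLSI guidelines; panel of Gram-negative strains plus S. aureus ATCC 29213.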

[18] = tested on: Escherichia coli; experiment: Antibacterial activity against Escherichia coli CH3130 harboring tolC deletion mutant after 16 to 20 hrs by broth microdilution assay; assay type: functional
In short: (§6)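 Broth microdilution MIC in cation-adjusted Mueller-Hinton II medium, following EUCAST and CLSI guidelines; tested on a panel of Gram-negative strains plus S. aureus ATCC 29213 (wild-type).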

[19] = tested on: Escherichia coli; experiment: Antibacterial activity against Escherichia coli D22 harboring lpxC mutant after 16 to 20 hrs by broth microdilution assay; assay type: functional; in short: as §6
[20] = tested on: Pseudomonas aeruginosa; experiment: Antibacterial activity against wild type Pseudomonas aeruginosa PAO1 after 16 to 20 hrs by broth microdilution assay; assay type: functional; in short: as §5
[21] = tested on: Pseudomonas aeruginosa; experiment: Antibacterial activity against wild type Pseudomonas aeruginosa PAO750 harboring efflux defective mutant after 16 to 20 hrs by broth microdilution assay; assay type: functional; in short: as §6
[22] = tested on: Klebsiella pneumoniae; experiment: Antibacterial activity against wild type Klebsiella pneumoniae […] after 16 to 20 hrs by broth microdilution assay; assay type: functional; in short: as §5
[23] = tested on: Staphylococcus aureus; experiment: Antibacterial activity against wild type Staphylococcus aureus ATCC 29213 after 16 to 20 hrs by broth microdilution assay; assay type: functional; in short: as §5
[24] = tested on: Acinetobacter baumannii; experiment: Antibacterial activity against wild type Acinetobacter baumannii ATCC 19606 after 16 to 20 hrs by broth microdilution assay; assay type: functional; in short: as §5
[25] = target: T1, Signal peptidase I; experiment: Inhibition of full length Escherichia coli His6-tagged LepB expressed in Escherichia coli C43(DE3) using dabcyl-VEVGGTATAGAFSRPGLE-(EDANS) as substrate preincubated for 10 mins followed by substrate addition measured after […] by FRET assay

In the case of `CCCCCCCCCC(=O)N1CCC[C@H]1C(=O)N[C@H](C(=O)N[C@@H](C)C(=O)N[C@@H](CC(N)=O)C(=O)N[C@@H](C)C=O)[C@H](C)O`, the IC50 [1] is reported as 1.2 µM, the Activity [2] is reported as 13% and the Activity [3] is reported as 6.54%. The inhibition [4] was 100%, the Activity [5] was -5.5% and the Activity [6] was -4.44%. For the same molecule, the Activity [7] was -6.1%, the Activity [8] was -3.34% and the Activity [9] was -0.871%. It also gave an Activity [10] of 20.9%, an Activity [11] of 34.7% and an Activity [12] of 43.6%. For the same molecule, the Activity [13] was 48.7%, the Activity [14] was 64.5% and the Activity [15] was 72.6%. The Activity [16] was 77.4%, the MIC [17] was over 128 µg/mL and the MIC [18] was over 128 µg/mL. For the same molecule, the MIC [19] was over 128 µg/mL, the MIC [20] was over 128 µg/mL and the MIC [21] was 128 µg/mL (≈ 210 µM). It also gave an MIC [22] of over 128 µg/mL, an MIC [23] of over 128 µg/mL and an MIC [24] of over 128 µg/mL. For the same molecule, the IC50 [25] was 6.5 µM.
